Assay results pooled from the literature.
Target: Casein kinase I isoform epsilon (CSNK1E, Homo sapiens, UniProt P49674)

| SMILES | test | setting | endpoint | value |
| --- | --- | --- | --- | --- |
| O=C(O)c1cc(-c2ccc(C3CCNCC3)cc2)c2ccc(-c3ccc(C(F)(F)F)cc3)cc2c1 | cell-free assay, competition with immobilised ligand | 1 µM | remaining binding | 100% |
| O=C(Nc1cnn(-c2csc(C(=O)NC3COC3)c2)c1)Nc1ccccc1Cl | enzyme activity, inhibitor | 5 µM | remaining activity | 89.6% |
| Cc1ccc(C(=O)Nc2ccc(CN3CCN(C)CC3)c(C(F)(F)F)c2)cc1C#Cc1cnc2cccnn12 | enzyme activity, inhibitor | 23.5 nM | remaining activity | 88% |
| COc1cc2c(N3CCN(C(=O)Nc4ccc(OC(C)C)cc4)CC3)ncnc2cc1OCCCN1CCCCC1 | cell-free assay | 0.5 µM | remaining signal | 99.1% |
| CCOC(=O)c1cc2cc(-c3cc(C(=O)NCc4ccc(C(=O)O)cc4)nn3C)ccc2[nH]1 | cell-free assay, competition with immobilised ligand | 0.1 µM | remaining binding | 100% |
| COc1cc2ncnc(Nc3ccc(F)c(Cl)c3)c2cc1OCCCN1CCOCC1 | enzyme activity | 0.5 µM | remaining activity | 106% |
| Cn1c2c(c3ccc(Cl)c(Cl)c31)C(C#N)C1(CCOCC1)NC2=O (stereo not shown) | thermal stability, DSF | 10 µM | ΔTm | 0.4 °C |
| CC(C)(C)c1nc(-c2cccc(NS(=O)(=O)c3c(F)cccc3F)c2F)c(-c2ccnc(N)n2)s1 | enzyme activity, inhibitor, radiometric | 1 µM | remaining activity | 89% |
| CCN1/C(=C/C(C)=O)Sc2ccc(OC)cc21 | enzyme activity | 0.5 µM | remaining activity | 60.1% |
| CCCS(=O)(=O)Nc1ccc(F)c(C(=O)c2c[nH]c3ncc(-c4ccc(Cl)cc4)cc23)c1F | enzyme activity, inhibitor | 1 µM | inhibition | < 10% |
| O=c1cc(-c2cccc3c2Sc2ccccc2S3)oc(N2CCOCC2)c1 | enzyme activity, inhibitor | 0.5 µM | remaining activity | 104% |
| Cn1c2c(Cl)c(Cl)ccc2c2cc[nH]c(=O)c21 | thermal stability, DSF | 10 µM | ΔTm | 1 °C |
| CNCc1ccccc1-c1csc([C@H](C)Nc2nc(C)nc3cc(OC)c(OC)cc23)c1 | cell-free assay, competition with immobilised ligand | 1 µM | remaining binding | 91% |
| CC1(C)NC(=O)c2[nH]c3c(Cl)c(Cl)ccc3c2C1C#N (stereo not shown) | thermal stability, DSF | 10 µM | ΔTm | 1.8 °C |
| CN([C@@H]1CCc2c(CC(=O)O)c3ccccc3n2C1)S(=O)(=O)c1ccc(F)cc1 | cell-free assay, competition with immobilised ligand | 1 µM | remaining binding | 90% |
| COc1cc2ncnc(Nc3ccc(Oc4ccccc4)cc3C)c2cc1OC | enzyme activity, inhibitor | 1 µM | inhibition | 2% |
| CCS(=O)(=O)c1cc2cc(C[C@@](O)(CC(C)(C)c3ccc(F)cc3C(N)=O)C(F)(F)F)[nH]c2cn1 | cell-free assay, competition with immobilised ligand | 1 µM | remaining binding | 97% |
| O=c1c2ccccc2[nH]c(=S)n1CCN1CCC(=C(c2ccc(F)cc2)c2ccc(F)cc2)CC1 | enzyme activity, inhibitor | 0.5 µM | remaining activity | 100% |
| CN(C)C(=O)Cn1cc(-c2nc(C3(c4ccc(-c5cnc(N)nc5)cc4)CC3)no2)cn1 | cell-free assay, competition with immobilised ligand | 1 µM | remaining binding | 100% |
| Cc1sc(C(=O)NC2COC2)cc1-n1cc(NC(=O)Nc2c(F)cccc2Cl)cn1 | enzyme activity, inhibitor | 10 µM | remaining activity | 97.9% |
| CCN(CC)CCNC(=O)c1c(C)[nH]c(/C=C2\C(=O)Nc3ccc(Cl)cc32)c1C | enzyme activity, inhibitor | 0.5 µM | remaining activity | 46.7% |
| CC(C)(O)c1cncc(-c2nc3ccc(F)cc3n2C2CC2)c1 | cell-free assay, competition with immobilised ligand | 1 µM | remaining binding | 100% |
